Calls of active or inactive are those of the source. The calls are words filed in the database; no cut-off is given here.
Columns and labels:
[1] = molecular target: Casein kinase II (Homo sapiens, UniProt P19784+P67870+P68400); test: Inhibition of CK2; assay type: protein-complex assay
[2] = molecular target: Rho-associated protein kinase 2 (Homo sapiens) (UniProt O75116); test: Inhibition of ROCK2 at 10 uM relative to control; values are per cent of control
[3] = molecular target: 3-phosphoinositide-dependent protein kinase 1 (Homo sapiens) (UniProt O15530); test: Inhibition of PDK1 at 10 uM relative to control; values are per cent of control
3-phosphoinositide-dependent protein kinase 1 (Homo sapiens), sequence (O15530 whole entry): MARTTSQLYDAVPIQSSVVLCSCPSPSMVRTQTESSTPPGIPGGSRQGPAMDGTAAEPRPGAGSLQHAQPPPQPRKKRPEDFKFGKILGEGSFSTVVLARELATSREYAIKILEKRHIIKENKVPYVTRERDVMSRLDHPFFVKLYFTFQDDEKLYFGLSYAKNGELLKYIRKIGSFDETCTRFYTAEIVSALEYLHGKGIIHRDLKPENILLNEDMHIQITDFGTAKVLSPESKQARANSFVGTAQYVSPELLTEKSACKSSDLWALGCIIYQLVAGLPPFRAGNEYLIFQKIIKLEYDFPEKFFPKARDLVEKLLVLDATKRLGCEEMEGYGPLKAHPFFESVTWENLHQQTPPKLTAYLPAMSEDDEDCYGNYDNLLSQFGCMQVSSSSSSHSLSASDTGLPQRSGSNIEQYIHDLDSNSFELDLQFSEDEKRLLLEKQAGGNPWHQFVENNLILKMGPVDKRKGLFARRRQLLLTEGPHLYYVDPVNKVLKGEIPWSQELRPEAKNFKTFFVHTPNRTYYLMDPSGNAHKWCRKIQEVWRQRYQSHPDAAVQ

[4] = molecular target: Mitogen-activated protein kinase 14 (Homo sapiens) (UniProt Q16539); test: Inhibition of SAPK2a/p38 at 10 uM relative to control; values are per cent of control
Mitogen-activated protein kinase 14 (Homo sapiens), sequence (Q16539 whole entry): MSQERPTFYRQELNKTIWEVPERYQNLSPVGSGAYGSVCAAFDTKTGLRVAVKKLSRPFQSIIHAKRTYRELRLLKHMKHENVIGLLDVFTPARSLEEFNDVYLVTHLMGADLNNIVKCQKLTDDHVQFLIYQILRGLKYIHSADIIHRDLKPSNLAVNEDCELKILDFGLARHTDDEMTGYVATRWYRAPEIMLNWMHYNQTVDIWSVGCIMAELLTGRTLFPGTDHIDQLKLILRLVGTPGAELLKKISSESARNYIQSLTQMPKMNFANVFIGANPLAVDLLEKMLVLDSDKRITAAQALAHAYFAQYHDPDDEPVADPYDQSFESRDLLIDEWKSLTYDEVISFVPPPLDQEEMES

[5] = tested on: Jurkat; test: Induction of caspase activation assessed as HS1 protein cleavage in Jurkat T cells; assay type: functional, cell-based; conditions: Homo sapiens
Method in brief: (§1)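 Jurkat T cells suspended at 10⁶ cells/mL in RPMI-1640 with 1% fetal calf serum, treated 14 h at 37 °C with 5 or 10 μM compound; untreated cells as control, 50 ng/mL anti-Fas as apoptotic control. Cells lysed in hypo-osmotic buffer; caspase activation read by Western blot as degradation of HS1 (full length and major fragment) and PARP.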

[6] = molecular target: Mitogen-activated protein kinase 13 (Homo sapiens) (UniProt O15264); test: Residual activity of SAPK4/p38delta at 10 uM relative to control
[7] = molecular target: Protein kinase C alpha type (Homo sapiens) (UniProt P17252); test: Inhibition of PKCalpha at 10 uM relative to control; values are per cent of control
[8] = molecular target: Serine/threonine-protein kinase Sgk1 (Homo sapiens, UniProt O00141); test: Inhibition of SGK
[9] = molecular target: T1, Ribosomal protein S6 kinase alpha-1 (Homo sapiens, UniProt Q15418); test: Residual activity of MAPKAPK1a at 10 uM relative to control
T1 sequence (Q15418 whole entry): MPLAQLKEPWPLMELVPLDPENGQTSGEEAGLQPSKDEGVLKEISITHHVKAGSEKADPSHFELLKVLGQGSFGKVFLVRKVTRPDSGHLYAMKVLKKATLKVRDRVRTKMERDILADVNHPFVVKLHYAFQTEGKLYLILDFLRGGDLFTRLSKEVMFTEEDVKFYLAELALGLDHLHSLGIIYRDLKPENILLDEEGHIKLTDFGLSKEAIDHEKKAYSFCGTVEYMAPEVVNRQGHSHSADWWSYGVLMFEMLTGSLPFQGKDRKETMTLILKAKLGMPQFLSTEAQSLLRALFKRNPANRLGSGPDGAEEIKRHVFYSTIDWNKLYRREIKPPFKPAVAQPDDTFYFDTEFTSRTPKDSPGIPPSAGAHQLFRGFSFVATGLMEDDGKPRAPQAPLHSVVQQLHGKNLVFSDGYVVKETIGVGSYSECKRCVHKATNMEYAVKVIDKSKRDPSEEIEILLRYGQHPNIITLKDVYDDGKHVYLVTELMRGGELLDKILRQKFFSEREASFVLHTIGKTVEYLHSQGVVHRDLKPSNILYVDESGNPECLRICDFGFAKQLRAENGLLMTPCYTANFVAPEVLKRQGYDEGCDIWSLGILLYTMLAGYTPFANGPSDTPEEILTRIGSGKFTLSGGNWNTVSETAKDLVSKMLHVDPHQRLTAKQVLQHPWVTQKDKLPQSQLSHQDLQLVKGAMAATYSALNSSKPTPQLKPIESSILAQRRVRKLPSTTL

[10] = molecular target: T2, Dual specificity tyrosine-phosphorylation-regulated kinase 1A (Homo sapiens, UniProt Q13627); test: Inhibition of DYRK1A at 10 uM relative to control; values are per cent of control
[11] = molecular target: T3, Dual specificity mitogen-activated protein kinase kinase 1 (Homo sapiens, UniProt Q02750); test: Inhibition of MKK1
T3 sequence (Q02750 whole entry): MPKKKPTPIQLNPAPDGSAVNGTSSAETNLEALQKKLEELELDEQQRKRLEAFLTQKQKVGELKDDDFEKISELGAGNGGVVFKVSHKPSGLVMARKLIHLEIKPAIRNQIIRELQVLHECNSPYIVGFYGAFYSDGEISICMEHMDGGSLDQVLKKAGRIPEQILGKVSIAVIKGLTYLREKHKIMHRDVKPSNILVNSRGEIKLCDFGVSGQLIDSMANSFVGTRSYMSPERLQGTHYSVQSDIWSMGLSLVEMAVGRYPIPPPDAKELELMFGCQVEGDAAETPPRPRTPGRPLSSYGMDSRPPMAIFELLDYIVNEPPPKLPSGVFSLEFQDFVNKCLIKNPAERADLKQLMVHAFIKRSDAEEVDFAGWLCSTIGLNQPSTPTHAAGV

[12] = molecular target: MAP kinase-activated protein kinase 5 (Homo sapiens) (UniProt Q8IW41); test: Residual activity of PRAK at 10 uM relative to control
MAP kinase-activated protein kinase 5 (Homo sapiens), sequence (Q8IW41 whole entry): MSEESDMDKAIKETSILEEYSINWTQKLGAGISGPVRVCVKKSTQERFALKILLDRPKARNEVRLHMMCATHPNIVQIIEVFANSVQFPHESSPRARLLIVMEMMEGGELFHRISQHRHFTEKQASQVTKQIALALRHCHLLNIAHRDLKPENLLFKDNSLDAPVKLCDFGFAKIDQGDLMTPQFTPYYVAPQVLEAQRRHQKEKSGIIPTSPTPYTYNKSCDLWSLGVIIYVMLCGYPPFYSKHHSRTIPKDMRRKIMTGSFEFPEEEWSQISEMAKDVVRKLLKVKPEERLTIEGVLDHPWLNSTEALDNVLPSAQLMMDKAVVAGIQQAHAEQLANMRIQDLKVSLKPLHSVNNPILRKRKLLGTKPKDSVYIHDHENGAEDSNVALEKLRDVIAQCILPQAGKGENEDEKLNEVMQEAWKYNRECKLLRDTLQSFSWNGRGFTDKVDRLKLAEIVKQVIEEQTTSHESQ

[13] = molecular target: Mitogen-activated protein kinase 11 (Homo sapiens) (UniProt Q15759); test: Inhibition of SAPK2b/p38--beta-2 at 10 uM relative to control; values are per cent of control
[14] = molecular target: Ribosomal protein S6 kinase beta-1 (Homo sapiens) (UniProt P23443); test: Residual activity of S6K1 at 10 uM relative to control
[15] = molecular target: Tyrosine-protein kinase Lck (Homo sapiens) (UniProt P06239); test: Inhibition of Lck at 10 uM relative to control; values are per cent of control
Tyrosine-protein kinase Lck (Homo sapiens), sequence (P06239 2-509 limits assumed): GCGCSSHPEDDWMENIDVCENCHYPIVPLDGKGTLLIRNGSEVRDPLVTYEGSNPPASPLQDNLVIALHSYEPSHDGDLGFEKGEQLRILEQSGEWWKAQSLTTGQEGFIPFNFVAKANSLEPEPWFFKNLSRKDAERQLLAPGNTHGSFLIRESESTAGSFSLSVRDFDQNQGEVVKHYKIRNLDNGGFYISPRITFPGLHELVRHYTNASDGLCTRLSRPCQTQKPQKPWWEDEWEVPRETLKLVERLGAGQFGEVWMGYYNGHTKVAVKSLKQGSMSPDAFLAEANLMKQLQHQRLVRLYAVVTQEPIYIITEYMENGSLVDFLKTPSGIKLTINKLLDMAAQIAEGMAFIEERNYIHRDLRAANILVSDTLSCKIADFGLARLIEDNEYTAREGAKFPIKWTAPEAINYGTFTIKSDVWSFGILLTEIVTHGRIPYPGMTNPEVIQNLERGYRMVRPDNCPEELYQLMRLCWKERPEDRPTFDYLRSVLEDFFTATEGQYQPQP

[16] = molecular target: RAC-alpha serine/threonine-protein kinase (Homo sapiens) (UniProt P31749); test: Inhibition of PKBalpha at 10 uM relative to control; values are per cent of control
[17] = molecular target: Ribosomal protein S6 kinase alpha-5 (Homo sapiens) (UniProt O75582); test: Residual activity of MSK1 at 10 uM relative to control
Ribosomal protein S6 kinase alpha-5 (Homo sapiens), sequence (O75582 whole entry, looked up): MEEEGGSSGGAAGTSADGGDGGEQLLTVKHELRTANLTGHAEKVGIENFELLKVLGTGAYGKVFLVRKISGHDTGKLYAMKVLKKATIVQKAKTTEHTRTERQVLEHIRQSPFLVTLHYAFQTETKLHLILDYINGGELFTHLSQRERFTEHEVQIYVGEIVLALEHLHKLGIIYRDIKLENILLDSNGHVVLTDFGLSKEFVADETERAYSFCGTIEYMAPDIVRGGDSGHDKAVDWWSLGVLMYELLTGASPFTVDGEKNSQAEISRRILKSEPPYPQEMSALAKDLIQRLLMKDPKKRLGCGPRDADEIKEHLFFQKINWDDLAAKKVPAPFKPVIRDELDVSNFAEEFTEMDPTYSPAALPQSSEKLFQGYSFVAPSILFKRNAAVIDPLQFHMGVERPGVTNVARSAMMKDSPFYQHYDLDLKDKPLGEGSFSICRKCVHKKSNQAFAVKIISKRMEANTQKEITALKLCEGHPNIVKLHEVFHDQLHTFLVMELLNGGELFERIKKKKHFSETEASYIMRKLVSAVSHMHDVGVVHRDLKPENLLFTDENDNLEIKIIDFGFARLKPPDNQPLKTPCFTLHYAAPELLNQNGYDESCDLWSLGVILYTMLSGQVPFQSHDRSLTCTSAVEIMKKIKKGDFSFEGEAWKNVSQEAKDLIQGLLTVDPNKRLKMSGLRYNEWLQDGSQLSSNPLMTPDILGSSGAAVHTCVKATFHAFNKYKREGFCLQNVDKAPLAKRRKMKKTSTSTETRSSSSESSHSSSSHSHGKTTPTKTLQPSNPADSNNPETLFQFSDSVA

[18] = tested on: Jurkat; test: Induction of caspase activation assessed as PARP cleavage in Jurkat T cells; assay type: functional, cell-based; conditions: Homo sapiens; method in brief: as §1
[19] = tested on: Jurkat; test: Inhibition of cell viability in Jurkat T cells after 24 hrs by MTT method; assay type: functional, cell-based; conditions: Homo sapiens
Method in brief: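 Human Jurkat T-leukemia cells, grown in RPMI-1640 with 10% FCS, were resuspended at 10⁶ cells/mL in medium with 1% FCS. They were exposed to increasing compound concentrations for 24 h at 37 °C. Controls received DMSO (0.5% v/v), set as 100% viability. Viability was read by MTT. Values are means ± SEM of three separate experiments; DC50 was taken as the concentration halving viability.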

[20] = molecular target: MAP kinase-activated protein kinase 2 (Homo sapiens) (UniProt P49137); test: Inhibition of MAPKAPK2 at 10 uM relative to control; values are per cent of control
[21] = molecular target: T1, Ribosomal protein S6 kinase alpha-1; test: Inhibition of MAPKAPK1a
[22] = molecular target: T2, Dual specificity tyrosine-phosphorylation-regulated kinase 1A; test: Inhibition of DYRK1A
[23] = molecular target: Casein kinase I (Homo sapiens) (UniProt Q9HCP0+P78368+P48730+P49674+P48729); test: Residual activity of CK1 at 10 uM relative to control
[24] = molecular target: Mitogen-activated protein kinase 8 (Homo sapiens) (UniProt P45983); test: Inhibition of JNK/SAPK1c at 10 uM relative to control; values are per cent of control
[25] = molecular target: Tyrosine-protein kinase Lyn (Homo sapiens) (UniProt P07948); test: Residual activity of Lyn at 10 uM relative to control
[26] = molecular target: Mitogen-activated protein kinase 12 (Homo sapiens) (UniProt P53778); test: Residual activity of SAPK3/p38gamma relative to control
[27] = molecular target: Glycogen synthase kinase-3 beta (Homo sapiens) (UniProt P49841); test: Inhibition of GSKbeta at 10 uM relative to control; values are per cent of control
[28] = molecular target: T3, Dual specificity mitogen-activated protein kinase kinase 1; test: Inhibition of MKK1 at 10 uM relative to control; values are per cent of control
[29] = molecular target: Cyclin-dependent kinase 2/cyclin A (Homo sapiens, UniProt P24941); test: Inhibition of CDK2/Cyclin A; assay type: protein-complex assay
[30] = molecular target: cAMP-dependent protein kinase (PKA) (Homo sapiens) (UniProt P22694+P17612+P22612); test: Inhibition of PKA at 10 uM relative to control; values are per cent of control
[31] = molecular target: Serine/threonine-protein kinase Chk1 (Homo sapiens) (UniProt O14757); test: Inhibition of at CHK1 at 10 uM relative to control; values are per cent of control
[32] = molecular target: AMP-activated protein kinase (AMPK) alpha-1/beta-1/gamma-1 (Homo sapiens) (UniProt P54619+Q9Y478+Q13131); test: Inhibition of AMPK at 10 uM relative to control; values are per cent of control
[33] = tested on: Jurkat; test: Induction of mitochondrial depolarization in Jurkat T cells up to 10 uM; assay type: functional, cell-based; conditions: Homo sapiens
[34] = molecular target: EKC/KEOPS complex subunit BUD32 (Saccharomyces cerevisiae S288c) (UniProt P53323); test: Inhibition of PiD261 at 10 uM relative to control; values are per cent of control
[35] = molecular target: Tyrosine-protein kinase SYK (Rattus norvegicus) (UniProt Q64725); test: Residual activity of Syk at 10 uM relative to control
[36] = molecular target: Serine/threonine-protein kinase Sgk1 (Homo sapiens) (UniProt O00141); test: Inhibition of SGK at 10 uM relative to control; values are per cent of control
[37] = species: Homo sapiens; test: Inhibition of PP2A at 10 uM relative to control; values are per cent of control
[38] = species: Homo sapiens; test: Inhibition of phosphorylase kinase at 10 uM relative to control
[39] = molecular target: Mitogen-activated protein kinase 1 (Homo sapiens) (UniProt P28482); test: Inhibition of MAPK2/ERK2 at 10 uM relative to control; values are per cent of control

Casein kinase II, sequence (P67870 whole entry): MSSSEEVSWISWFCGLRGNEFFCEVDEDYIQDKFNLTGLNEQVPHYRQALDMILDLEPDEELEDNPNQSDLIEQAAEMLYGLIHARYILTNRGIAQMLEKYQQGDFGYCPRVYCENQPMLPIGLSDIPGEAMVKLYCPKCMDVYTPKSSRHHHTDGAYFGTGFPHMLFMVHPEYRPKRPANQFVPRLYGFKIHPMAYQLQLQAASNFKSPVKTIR
Casein kinase II, sequence (P68400 whole entry): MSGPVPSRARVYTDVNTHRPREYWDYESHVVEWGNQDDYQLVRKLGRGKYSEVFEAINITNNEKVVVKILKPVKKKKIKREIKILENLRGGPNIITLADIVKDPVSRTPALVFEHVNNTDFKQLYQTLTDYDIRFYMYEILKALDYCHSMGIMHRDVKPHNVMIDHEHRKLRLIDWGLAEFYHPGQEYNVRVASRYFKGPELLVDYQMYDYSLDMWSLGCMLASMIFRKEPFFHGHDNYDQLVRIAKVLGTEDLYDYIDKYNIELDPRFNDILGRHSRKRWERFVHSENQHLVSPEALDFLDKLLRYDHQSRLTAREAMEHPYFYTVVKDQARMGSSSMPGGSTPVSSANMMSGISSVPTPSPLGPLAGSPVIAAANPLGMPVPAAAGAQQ
Casein kinase II, sequence (P19784 whole entry): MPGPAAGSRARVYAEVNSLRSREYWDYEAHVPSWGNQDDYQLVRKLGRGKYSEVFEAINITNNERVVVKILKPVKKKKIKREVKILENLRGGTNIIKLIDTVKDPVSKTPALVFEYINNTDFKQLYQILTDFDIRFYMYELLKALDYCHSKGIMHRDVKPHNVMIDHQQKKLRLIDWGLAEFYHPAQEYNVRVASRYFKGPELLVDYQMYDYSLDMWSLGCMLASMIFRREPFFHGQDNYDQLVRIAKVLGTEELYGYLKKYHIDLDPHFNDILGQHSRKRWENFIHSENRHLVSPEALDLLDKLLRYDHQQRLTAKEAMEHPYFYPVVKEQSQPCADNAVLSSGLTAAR

SMILES: OCC(O)CSc1nc2c(Br)c(Br)c(Br)c(Br)c2[nH]1 (stereo unspecified)
- IC50 [1]: 150 nM
- Ki [1]: 140 nM

SMILES: CSc1nc2c(Br)c(Br)c(Br)c(Br)c2[nH]1
- IC50 [1]: 250 nM
- Ki [1]: 70 nM

SMILES: O=[N+]([O-])c1ccc(CSc2nc3c(Br)c(Br)c(Br)c(Br)c3[nH]2)cc1
- IC50 [1]: 3480 nM

SMILES: Cn1c(Br)nc2c(Br)c(Br)c(Br)c(Br)c21
- IC50 [1]: 430 nM
- Ki [1]: 540 nM

SMILES: CC(C)Nc1nc2c(Br)c(Br)c(Br)c(Br)c2[nH]1
- IC50 [1]: 160 nM
- Ki [1]: 60 nM

SMILES: CC(O)CNc1nc2c(Br)c(Br)c(Br)c(Br)c2[nH]1 (stereo unspecified)
- IC50 [1]: 280 nM
- Ki [1]: 140 nM

SMILES: CN(C)c1nc2c(Br)c(Br)c(Br)c(Br)c2n1C
- IC50 [1]: 130 nM
- Ki [1]: 200 nM

SMILES: CN(C)c1nc2c(Br)c(Br)c(Br)c(Br)c2[nH]1
- residual activity [2]: 69%
- residual activity [3]: 112%
- residual activity [4]: 85%
- Activity [5]: Active
- residual activity [6]: 109%
- residual activity [7]: 95%
- IC50 [8]: 3570 nM
- residual activity [9]: 52%
- residual activity [10]: 2%
- IC50 [11]: 10500 nM
- residual activity [12]: 77%
- residual activity [13]: 65%
- residual activity [14]: 65%
- residual activity [15]: 104%
- residual activity [16]: 96%
- residual activity [17]: 73%
- Activity [18]: Active
- DC50 [19]: 2700 nM
- residual activity [20]: 101%
- IC50 [21]: 10300 nM
- IC50 [22]: 120 nM
- residual activity [23]: 87%
- residual activity [24]: 97%
- residual activity [25]: 91%
- residual activity [26]: 88%
- residual activity [27]: 103%
- residual activity [28]: 53%
- IC50 [29]: 2380 nM
- residual activity [30]: 80%
- residual activity [31]: 81%
- residual activity [32]: 73%
- Activity [33]: inactive
- residual activity [34]: 97%
- residual activity [35]: 103%
- residual activity [36]: 29%
- residual activity [37]: 67%
- residual activity [38]: 41%
- residual activity [39]: 77%

SMILES: CNc1nc2c(Br)c(Br)c(Br)c(Br)c2[nH]1
- IC50 [1]: 210 nM
- Ki [1]: 90 nM

SMILES: CC(C)Oc1nc2c(Br)c(Br)c(Br)c(Br)c2n1C
- IC50 [1]: 20400 nM

SMILES: CCOC(=O)CSc1nc2c(Br)c(Br)c(Br)c(Br)c2[nH]1
- IC50 [1]: 1550 nM

SMILES: CCOc1nc2c(Br)c(Br)c(Br)c(Br)c2n1C
- IC50 [1]: > 40000 nM

Reference: ChEMBL document CHEMBL1149250, “Optimization of protein kinase CK2 inhibitors derived from 4,5,6,7-tetrabromobenzimidazole” (J Med Chem, 2004)
